Assay results reported in ChEMBL document CHEMBL1275502, “Establishing in vitro-in vivo correlations for Aspergillus fumigatus: the challenge of azoles versus echinocandins” (2008).
In brackets after ≈: the same amount, converted by molar mass. Activity calls are given as the source filed them. The rule behind the calls is not given here.

Assays:
[1] = system: Aspergillus fumigatus; test: Antimicrobial activity against Aspergillus fumigatus isolate DK infected in NMRI mouse assessed as survival rate at 20 mg/kg, po; type: functional
Summary of the method: (§1)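 NMRI mice (26 to 30 g) immunosuppressed with cyclophosphamide i.p., 200 mg/kg day −3 and 100 mg/kg day 0. Challenged i.v. on day 0 with 1.5 × 10⁵ CFU in groups of 10 to 13. Dosed in 0.25 ml on days 1 to 4 and 7 to 10: caspofungin i.p., posaconazole orally, or glucose i.p. as control. Scored daily. Survivors killed day 11. AT isolate run in two experiments.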

[2] = system: Aspergillus fumigatus; test: Antimicrobial activity against Aspergillus fumigatus isolate AT infected in NMRI mouse assessed as survival rate at 5 mg/kg, po; type: functional; summary of the method: as §1
[3] = system: Aspergillus fumigatus; test: Antimicrobial activity against Aspergillus fumigatus isolate AT infected in NMRI mouse assessed as survival rate at 20 mg/kg, po; type: functional; summary of the method: as §1
[4] = system: Aspergillus fumigatus; test: Antimicrobial activity against Aspergillus fumigatus isolate DK infected in NMRI mouse assessed as survival rate at 5 mg/kg, po; type: functional; summary of the method: as §1
[5] = system: Aspergillus fumigatus; test: Antimicrobial activity against Aspergillus fumigatus isolate AT infected in NMRI mouse assessed as reduction in galactomannan index relative to control; type: functional, organism-based
Summary of the method: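 Mice (NMRI) immunosuppressed with cyclophosphamide i.p. (200 mg/kg day −3, 100 mg/kg day 0). Challenged i.v. on day 0 with 1.5 × 10⁵ CFU. Treated on days 1–4 and 7–10 with caspofungin i.p. 2.25 mg/kg, posaconazole orally 5 or 20 mg/kg, or glucose i.p. (controls). Serum galactomannan index measured by Platelia ELISA on day 11 in survivors.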

[6] = system: Aspergillus fumigatus; test: Antimicrobial activity against Aspergillus fumigatus isolate DK by microdilution method; type: functional; details: read-out: MEC
Summary of the method: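 Broth microdilution by the EUCAST method for spore-forming moulds (C. krusei ATCC 6258 control), also a modified EUCAST version with 5 × 10⁴ cells/ml inoculum. Spore-inoculated plates incubated at 35°C for 24 to 48 h, read visually and spectrophotometrically. Azole MIC = lowest dilution giving no growth, ignoring single surface colonies. Echinocandin MEC = lowest concentration giving aberrant growth.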

[7] = system: Aspergillus fumigatus; test: Antimicrobial activity against Aspergillus fumigatus isolate AT assessed as amount of galactose in the alkali-insoluble fraction at 0.04 ug/ml; type: functional
Summary of the method: (§2)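 Mycelia pretreated by culture with 0.04 μg/ml caspofungin. Cell wall boiled twice in Tris-EDTA-SDS-mercaptoethanol, then alkali-fractionated twice (1 M NaOH/0.05 M NaBH₄, 70°C). Alkali-insoluble fraction (100 μg) digested overnight at 37°C with recombinant endo-β(1,3)-glucanase LamA in pH 6.0 acetate buffer. Read by HPAEC and reducing-sugar assay; hexoses by GC with meso-inositol internal standard. Pretreated values are means of two samples.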

[8] = system: Aspergillus fumigatus; test: Antimicrobial activity against Aspergillus fumigatus isolate AT assessed as amount of beta-(1,3)-glucan at 0.04 ug/ml; type: functional; summary of the method: as §2
[9] = system: Aspergillus fumigatus; test: Antimicrobial activity against Aspergillus fumigatus isolate AT assessed as FKS1 expression by RT-PCR relative to control; type: functional, organism-based
Summary of the method: (§3)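 Strains grown 24 h at 37°C with shaking (150 rpm) in RPMI 1640, with and without 0.25 μg/ml caspofungin. FKS1 transcript measured by real-time PCR, normalised to housekeeping genes (BTU, PMA1). Reported as the expression ratio of AT isolate to each reference strain.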

[10] = system: Aspergillus fumigatus; test: Antimicrobial activity against Aspergillus fumigatus isolate A29 by Etest method; type: functional
[11] = system: Aspergillus fumigatus; test: Ratio of FKS1 expression in Aspergillus fumigatus isolate AT to PMA1 expression in Aspergillus fumigatus 293 at 0.25 ug/ml by RT-PCR; type: functional; summary of the method: as §3
[12] = system: Aspergillus fumigatus; test: Antimicrobial activity against Aspergillus fumigatus isolate AT assessed as amount of mannose in the alkali-insoluble fraction at 0.04 ug/ml; type: functional; summary of the method: as §2
[13] = system: Aspergillus fumigatus; test: Antimicrobial activity against Aspergillus fumigatus isolate AT assessed as partial growth inhibition by microdilution method; type: functional, organism-based
Summary of the method: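 Broth microdilution MEC by EUCAST and CLSI methods (one lab used a modified EUCAST inoculum of 5 × 10⁴ cells/ml). Plates inoculated with spores and incubated at 35°C for 24 to 48 h. MEC taken as the lowest concentration giving aberrant growth, read by light microscopy.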

[14] = system: Aspergillus fumigatus; test: Ratio of FKS1 expression in Aspergillus fumigatus isolate AT to BTU expression in Aspergillus fumigatus ATCC 13073 at 0.25 ug/ml by RT-PCR; type: functional; summary of the method: as §3
[15] = system: Aspergillus fumigatus; test: Antimicrobial activity against Aspergillus fumigatus isolate DK infected in NMRI mouse assessed as survival rate at 2.25 mg/kg, ip; type: functional; details: route intraperitoneal; summary of the method: as §1
[16] = system: Aspergillus fumigatus; test: Antimicrobial activity against Aspergillus fumigatus isolate AT by Etest method; type: functional, organism-based
Summary of the method: (§4)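 Etest on RPMI 1640-2% glucose agar plates, run per the manufacturer's recommendations. Caspofungin Etest end point read after 2 days of incubation.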

[17] = system: Aspergillus fumigatus; test: Antimicrobial activity against Aspergillus fumigatus isolate AT assessed as amount of glucose in the alkali-insoluble fraction at 0.04 ug/ml; type: functional; summary of the method: as §2
[18] = system: Aspergillus fumigatus; test: Ratio of FKS1 expression in Aspergillus fumigatus isolate AT to PMA1 expression in Aspergillus fumigatus ATCC 13073 at 0.25 ug/ml by RT-PCR; type: functional; summary of the method: as §3
[19] = system: Aspergillus fumigatus; test: Antimicrobial activity against Aspergillus fumigatus isolate DK by Etest method; type: functional; summary of the method: as §4
[20] = system: Aspergillus fumigatus; test: Antimicrobial activity against Aspergillus fumigatus isolate AT infected in NMRI mouse assessed as survival rate at 2.25 mg/kg, ip; type: functional; details: route intraperitoneal; summary of the method: as §1
[21] = system: Aspergillus fumigatus; test: Ratio of FKS1 expression in Aspergillus fumigatus isolate AT to BTU expression in Aspergillus fumigatus 293 at 0.25 ug/ml by RT-PCR; type: functional; summary of the method: as §3

CC[C@@H]([C@H](C)O)n1ncn(-c2ccc(N3CCN(c4ccc(OC[C@@H]5CO[C@@](Cn6cncn6)(c6ccc(F)cc6F)C5)cc4)CC3)cc2)c1=O [POSACONAZOLE]
survival at 20 mg/kg [1]: 25% | survival at 5 mg/kg [2]: 70% | survival at 20 mg/kg [3]: 75% | survival at 5 mg/kg [4]: 16.7%

CC[C@H](C)C[C@H](C)CCCCCCCCC(=O)N[C@H]1C[C@@H](O)[C@@H](NCCN)NC(=O)[C@@H]2[C@@H](O)CCN2C(=O)[C@H]([C@H](O)CCN)NC(=O)[C@H]([C@H](O)[C@@H](O)c2ccc(O)cc2)NC(=O)[C@@H]2C[C@@H](O)CN2C(=O)[C@H]([C@@H](C)O)NC1=O [CASPOFUNGIN]
Activity [5]: Active | minimal effective concentration [6]: 0.25 µg/mL | Activity [7]: 16% | Activity [8]: 81% | Activity [9]: inactive | MIC [10]: 0.094 µg/mL (≈ 0.086 µM) | minimal effective concentration ([10]; in the assay text read “by microdilution method” for “by Etest method”, read-out: MEC): 0.04 µg/mL | Ratio [11]: 2.9 | Activity [12]: 10% | Activity [13]: Active | Ratio [14]: 3.41 | survival at 2.25 mg/kg [15]: 100% | Activity [16]: inactive | Activity [17]: 74% | Ratio [18]: 3.5 | Activity [19]: 0.125 µg/mL | survival at 2.25 mg/kg [20]: 25% | Ratio [21]: 2.78
